High-throughput results (PubChem BioAssay)
In the library only some 6% were active in any assay of this set; here they are far more common.
E coli WT exp – growth inhibitors of E. coli BW25113 wild type; OD600 absorbance; growth inhibition, % at 100 µM; hit rate 0.15% among 98,000; AID 710;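 active = growth inhibition above about 50% at one test dose, limit read from the data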;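 also: growth measured after 20 h incubation at 37 °C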
Ecoli tolC – growth inhibitors of E. coli BW25113 tolC mutant; hit rate 2.2% among 65,000; growth inhibition, % at 10 µM (by protocol); OD615;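 active = growth inhibition at or above a cutoff equal to the mean over every tested compound plus 3 SD, cut at about 60% in these data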;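 also: growth measured after 20 h incubation at 37 °C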
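System: E. coli ΔtolC::kan strain BW25113; Buffer or medium: LB broth supplemented with 50 µg/mL kanamycin; Compound: 10 µM final, single dose; Incubation: bacterial growth with compound for 20 h at 37 °C; Signal: A615 absorbance measurement; Evaluation: growth inhibition in percent.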
EphB4 antag – blocks human EphB4 binding to ephrin-B2. P54760. EphB4 LBD / TNYL-RAW-Alexa532 peptide, fluorescence polarization. inhibition, % at 7 µM. hit rate 0.15% among 97,000. AID 720;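 active = inhibition above the screen-wide mean inhibition plus 3 SD, cut at about 15% in these data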;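 also: 0% = DMSO wells and 100% = excess unlabeled TNYL-RAW peptide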
Target sequence (P54760 whole entry, looked up, the tested form may be a part): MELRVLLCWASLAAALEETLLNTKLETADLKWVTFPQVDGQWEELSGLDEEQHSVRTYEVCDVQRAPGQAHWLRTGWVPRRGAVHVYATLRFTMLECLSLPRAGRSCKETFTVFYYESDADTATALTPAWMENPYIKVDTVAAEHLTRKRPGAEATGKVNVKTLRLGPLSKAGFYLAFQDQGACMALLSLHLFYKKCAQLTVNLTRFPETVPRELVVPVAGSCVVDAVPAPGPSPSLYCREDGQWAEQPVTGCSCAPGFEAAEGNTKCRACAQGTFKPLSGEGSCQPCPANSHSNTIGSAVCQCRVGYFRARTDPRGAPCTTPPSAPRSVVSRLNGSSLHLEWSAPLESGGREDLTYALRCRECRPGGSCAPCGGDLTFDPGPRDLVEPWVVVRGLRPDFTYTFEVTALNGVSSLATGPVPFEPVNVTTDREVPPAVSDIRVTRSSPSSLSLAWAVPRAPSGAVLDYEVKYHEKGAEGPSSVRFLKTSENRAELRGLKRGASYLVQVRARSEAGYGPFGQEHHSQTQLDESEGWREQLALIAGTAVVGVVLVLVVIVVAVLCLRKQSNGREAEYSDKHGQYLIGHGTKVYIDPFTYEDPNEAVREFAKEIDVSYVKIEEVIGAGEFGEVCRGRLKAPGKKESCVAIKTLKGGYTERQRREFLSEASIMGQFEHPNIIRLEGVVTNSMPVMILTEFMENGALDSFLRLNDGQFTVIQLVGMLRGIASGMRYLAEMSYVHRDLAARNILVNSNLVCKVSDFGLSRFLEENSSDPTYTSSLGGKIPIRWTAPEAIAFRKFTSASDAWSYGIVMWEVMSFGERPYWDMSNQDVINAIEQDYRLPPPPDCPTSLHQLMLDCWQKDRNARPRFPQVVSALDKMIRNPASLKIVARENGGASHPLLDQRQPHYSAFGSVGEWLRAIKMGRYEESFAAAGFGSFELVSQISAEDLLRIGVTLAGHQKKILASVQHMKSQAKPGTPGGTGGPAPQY
PostGolgi yeast – growth inhibition of a yeast mutant, post-Golgi transport screen; inhibition, % at 10 µM; hit rate 0.9% among 98,000; AID 739; post-Golgi transport phenotypic cell assay;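 also: yeast cells grown in 1536-well plates; yeast grown about 18 h at 30C before absorbance read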
PostGolgi ctrl – growth of the yeast control strain, post-Golgi counter-screen | efflux-deficient yeast background strain, growth absorbance A615, 16 h | hit rate 5% among 98,000 | AID 738 | inhibition, % at 10 µM
The depositor's hits bear a star; . = not tested or not shown; [ ] = remark or other dose. Rule as the data show it, unless noted: active = inhibition above about 30%; inactive = the rest.

SMILES | E coli WT exp | Ecoli tolC | EphB4 antag | PostGolgi yeast | PostGolgi ctrl
CC#CCN(CC#CC)S(=O)(=O)c1ccc(-n2cnnn2)c(OC)c1 | 0 | -9 | 7 | 22 | 4
CCCCCn1c(CN(C)Cc2ccccc2)nc2c1c(=O)n(C)c(=O)n2C | -13 | 28 | 4 | -5 | 17
Cc1ccc(C2C=C(c3ccccc3OC(F)F)Nc3ncnn32)cc1 (centres undefined) | -4 | 54 | . | 0 | 22
O=C(Nc1nc(-c2ccc(Cl)s2)cs1)c1cccs1 | -24 | 12 | . | -4 | 23
O=C(C1CCCN(c2nnc(-n3cccc3)s2)C1)N1CCN(c2ccccc2)CC1 (centres undefined) | -9 | 0 | 1 | -1 | 41*
Cc1cccc(Cn2c(N3CCc4ccccc4C3)nc3c2c(=O)[nH]c(=O)n3C)c1 | -6 | . | -2 | 2 | 10
Cc1cccc(CS(=O)(=O)Cc2ccc(C(=O)NCCCN3CCCC3)o2)c1 | -4 | . | 2 | 33* | -9
O=S(=O)(NC1CCCCC1)c1cccc(-c2nnc(-c3ccccc3)o2)c1 | -3 | 7 | 0 | 17 | 31*
O=C(CCCc1ccccc1)Nc1cccc2c1CCCC2 | 2 | . | 1 | -1 | 37*
N#Cc1c(N)c(C#N)c(-c2ccc(O)cc2)c2c1CCCC2 | 10 | 26 | -2 | 7 | 34*
CCNc1sc(C(=O)c2cccs2)c(N)c1-c1nc2ccccc2s1 | -13 | 9 | 8 | 1 | 36*
O=C(Nc1nnc(-c2ccc(Cl)cc2)o1)NC1CCCCC1 | -6 | . | -4 | -6 | 2
c1ccc(-c2nc(N3CCCCCC3)c3ccccc3n2)nc1 | 26 | 100* | -2 | 3 | 11
Cc1cc(C)c(S(=O)(=O)N2CCC(C(=O)NCc3ccc(Cl)cc3Cl)CC2)c(C)c1 | -6 | . | 5 | 100* | 89*
Cc1ccc(N(CC(=O)N2CCc3ccccc32)S(=O)(=O)c2cccs2)cc1 | -13 | . | 1 | -4 | 24
CCc1ccc2oc(-c3cc(N)cc(C)c3O)nc2c1 | -3 | 21 | -4 | -4 | 22
COc1ccc(C(=O)CSc2nnc(-c3cc4ccccc4cc3O)n2Cc2ccco2)cc1 | -21 | 28 | 3 | -14 | 56*
Cc1nc(SC2CC(=O)N(c3cc(Cl)cc(Cl)c3)C2=O)nc2c1CCCC2 (centres undefined) | -16 | . | 3 | 14 | 59*
COc1ccc2c(C)cc(SCc3c(C)noc3C)nc2c1 | -12 | . | 6 | -13 | 32*
COc1ccc2nc(NC(=O)CN(c3ccc(C)cc3)S(=O)(=O)c3c(C)nn(C)c3C)sc2c1 | -8 | 55 | -4 | -4 | 50*
COc1cc(Nc2nc(-c3ccccc3)c3cc(C)ccc3n2)cc(OC)c1OC | -10 | . | -5 | -1 | 35*
Clc1ccc(OCc2nc(-c3ccccn3)no2)c(Br)c1 | 1 | 14 | -2 | -1 | 31*
CCN(CC(=O)Nc1c(C(=O)OC)[nH]c2ccc(Cl)cc12)c1ccc2c(c1)OCO2 | -14 | 20 | -2 | 19 | 57*
Cn1cnnc1SC(C(=O)Nc1cccc(C(F)(F)F)c1)c1ccccc1 (centres undefined) | 3 | . | 2 | 2 | 8
Cc1[nH]c(=O)[nH]c(=O)c1S(=O)(=O)N1CCN(c2ccccc2F)CC1 | 0 | . | 13 | 20 | 3
SMILES | E coli WT exp | Ecoli tolC | EphB4 antag | PostGolgi yeast | PostGolgi ctrl
Cc1cc(C(=O)CSc2nnc(N)s2)c(C)n1CCc1ccc(F)cc1 | 4 | 14 | 7 | -10 | 4
O=S(=O)(c1ccc(Cl)s1)N1CCCc2cccc(O)c21 | 8 | . | -1 | -1 | 19
COCCCNc1c2c3c(cccc3[nH]c1=O)C(=O)c1ccccc1-2 | 4 | . | 48*[fluorescence artefact?] | 0 | 19
COCCN(C(=O)c1ccco1)C(C(=O)NC1CCCC1)c1cccs1 (centres undefined) | . | . | 5 | . | .
O=C(CCN1CCOCC1)Nc1cccc(Br)c1 | 2 | -5 | . | 6 | 3
CCCCCc1ccc(CC(=O)Nn2c(C)nc3ccccc3c2=O)cc1 | -2 | . | -2 | -3 | 41*
CCOC(=O)Cc1csc(NC(=O)c2sc3nc4c(C)cc(C)cc4cc3c2N)n1 | -12 | . | -2 | -5 | 11
Cc1ccc2[nH]c3c(N4CCN(Cc5ccccc5)CC4)ncnc3c2c1 | 5 | 1 | -5 | 10 | 11
CCOc1ccccc1C1N(c2ccc(OC)cc2)C(=O)C2CCCN21 (centres undefined) | -2 | -1 | 2 | -2 | 34*
O=C(O)c1cccc(CN2C(=O)SC(Nc3ccccc3)C2=O)c1 (centres undefined) | -5 | -13 | . | 4 | 1
O=[N+]([O-])c1ccc(-c2nc3ccc([N+](=O)[O-])cc3[nH]2)cc1 | 13 | . | 7 | -2 | 18
CCCn1c(CN2CCCCC2C)nc2c1c(=O)n(C)c(=O)n2C (centres undefined) | 2 | -6 | . | -4 | 37*
COC(=O)c1cc2c(-c3ccccc3)cc3ccccn3c-2c1C(=O)OC | -14 | . | 0 | 6 | 43*
COc1ccc2nc(NC(=O)C3CCCN(S(=O)(=O)c4cccs4)C3)sc2c1 (centres undefined) | -6 | 68* | 2 | 24 | 38*
CC(C)COC(=O)NCCOC(=O)Nc1cccc(Cl)c1 | 25 | 89* | 5 | -6 | 7
O=C1C(C=Nc2ccccc2O)=C(O)c2ccccc21 | -2 | -3 | -1 | -3 | 3
O=C(Nc1nnc(-c2ccc3c(c2)CCCC3)o1)C1COc2ccccc2O1 (centres undefined) | 0 | 100* | 8 | 100* | 72*
O=C(Nc1cccc(Cl)c1)Nc1cccc(Cl)c1 | . | . | -3 | . | .
Cc1c(C(=O)OC2CCCC2C)[nH]c2c1C(=O)CCC2 (centres undefined) | -1 | 84* | . | 1 | 19
COc1ccccc1C(=O)Nc1cccc(-c2cn3ccsc3n2)c1 | -5 | 25 | 0 | 2 | 38*
CCCCCCn1c(N2CCN(c3ccccc3)CC2)nc2c1c(=O)n(C)c(=O)n2C | -23 | 80* | -7 | -1 | 22
CC1Cc2ccccc2N1C(=O)CCn1c(=O)sc2ccccc21 (centres undefined) | . | 19 | . | . | .
CCOC(=O)N1CCN(C(=O)CN(Cc2ccccc2)S(=O)(=O)c2ccc(OC)c(Cl)c2)CC1 | -13 | . | -1 | 9 | 5
COc1ccccc1NC(=O)CSc1nc2n[nH]c(C)c2c(=N)n1-c1ccccc1Cl | . | . | -3 | . | .
O=C(Nc1nc(-c2cccs2)cs1)c1ccc(S(=O)(=O)N2CCCCC2)cc1 | -8 | 30 | 1 | 18 | 41*
SMILES | E coli WT exp | Ecoli tolC | EphB4 antag | PostGolgi yeast | PostGolgi ctrl
C=CCn1c(O)c(C2=c3ccccc3=NC2=O)sc1=Nc1ccc(O)cc1 | . | 100* | . | . | .
CCCn1c(=O)c(C(=O)Nc2ccccc2)c(O)c2ccccc21 | . | . | 1 | . | .
COc1ccc(Cl)cc1C(=O)Nc1ccccc1N1CCN(C(=O)C(C)C)CC1 | -11 | 11 | -9 | 11 | 54*
CC(C)NC(=O)c1cnc(Sc2ncc(C(F)(F)F)cc2Cl)n1C | -4 | . | -3 | -2 | 9
Cc1ccc(C(=O)N2CCN3C(=O)c4ccccc4C23c2ccc(Cl)cc2)cc1 (centres undefined) | -9 | . | -6 | 21 | 39*
COc1ccc(CN(C(=O)c2ccco2)c2ccccc2)cc1 | . | . | -6 | . | .
CCOC(=O)CSc1nnc(CSc2nc3sc4c(c3c(=O)[nH]2)CCCC4)n1-c1ccccc1 | -12 | . | 0 | -5 | 11
Cc1ccccc1NS(=O)(=O)c1cccc(-c2nnc(-c3ccccc3)o2)c1 | -2 | 10 | 4 | -11 | 1
COC(=O)NCC12CC3CC(C1)CC(CNC(=O)OC)(C3)C2 | -3 | 18 | . | 0 | 33*
